Here are results for 16 compounds from ChEMBL document CHEMBL3407437, “Antibacterial drug leads: DNA and enzyme multitargeting” (J Med Chem, 2015).

Converted amounts (≈) assume the structure as drawn.

For one test, the system named is Escherichia coli. Nature of the test: Antimicrobial activity against Escherichia coli K-12 after 3 hrs by broth microdilution method. Type of test: functional, organism-based. To be noted: K-12, 3 h.
Test [1] can be described thus: Binding affinity to DNA dodecamer complex (CGCGAATTCGCG)2 (unknown origin) assessed as change in melting temperature by differential scanning calorimetry.
For test [2], the system named is Staphylococcus aureus. Briefly: Antimicrobial activity against Staphylococcus aureus Newman after 9 hrs by spectrophotometry. The test is classed as functional, organism-based.
Test [3] is described as follows: Inhibition of Escherichia coli UPPS using FPP/IPP as substrate by spectrophotometry.
A short description of test [4]: Inhibition of Staphylococcus aureus UPPS using FPP/IPP as substrate by spectrophotometry. The gist of the method:
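Continuous spectrophotometric assay following UPPS-catalysed condensation of FPP with IPP. IC50 from fit of inhibition data to rectangular hyperbolic dose-response function.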

Test [5] is described as follows: Inhibition of FPPS (unknown origin).
Test [6] deals with Staphylococcus aureus. Nature of the test: Antimicrobial activity against Staphylococcus aureus. Type of test: functional.
Test [7] deals with Staphylococcus aureus. Briefly: Antimicrobial activity against Staphylococcus aureus assessed as fractional Inhibitory concentration index. The test is classed as functional.
Test [8] in a line: Inhibition of Staphylococcus aureus UPPS. In outline: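 Continuous spectrophotometric assay following UPPS-catalysed condensation of FPP with IPP. Reaction contained 400 µM MESG, 25 µM IPP, 2.5 µM FPP, […] pH 7.5, 0.01% Triton X-100 and 1 mM MgCl2. IC50 from fit of inhibition data to rectangular hyperbolic dose-response function.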

With `O=C(Nc1cccc(C2=NCCCN2)c1)c1ccc(-c2ccc(C(=O)Nc3cccc(C4=NCCCN4)c3)cc2)cc1`, the EC50 in the test with Escherichia coli was determined as 0.66 µM; with Staphylococcus aureus [2], 0.23 µM. In addition, the ΔTm in test [1] was 10 °C. The results for the IC50 in [3] and in test [4] were 5.5 µM and 4.5 µM, respectively.
As to `O=C(Nc1cccc(C2=NCCN2)c1)c1ccc(-c2ccc(C(=O)Nc3cccc(C4=NCCN4)c3)cc2)cc1`, the IC50 in [5] came to 2 µM; in test [8], 0.1 µM. For the same compound, the MIC with Staphylococcus aureus [6] is 0.25 µg/mL (≈ 0.473 µM). Moreover, in the test with Staphylococcus aureus [7], the “fractional inhibitory concentration index (FICI)” value turned out to be 0.25. In addition, the ΔTm in test [1] came to 11 °C.
Take `c1cc2cc(-c3ccc(-c4cc5ccc(C6=NCCCN6)cc5[nH]4)cc3)[nH]c2cc1C1=NCCCN1`: the results for the EC50 in the test on Escherichia coli and in the test with Staphylococcus aureus [2] were 0.24 µM and 0.028 µM, respectively. Further, the ΔTm in [1] was determined as 24 °C. Besides, the IC50 turned out to be 0.68 µM in test [3] and 0.47 µM in test [4].
Consider `O=C(Nc1cccc(Oc2ccccc2)c1)c1ccc(-c2ccc(C(=O)Nc3cccc(C4=NCCN4)c3)cc2)cc1`, for which the EC50 in the test with Escherichia coli is above 1500 µM; in the test on Staphylococcus aureus [2] it was 10 µM. Moreover, the ΔTm in test [1] came out at 0.6 °C. Also, the IC50 in test [3] worked out at 11 µM; in test [4], 5.7 µM.
The matching figures for `CCCCCCOc1cccc(NC(=O)c2ccc(-c3ccc(C(=O)Nc4cccc(C5=NCCN5)c4)cc3)cc2)c1`: above 1500 µM, 280 µM, 0.7 °C, 25 µM and 8.9 µM.
In the same order, the values of `c1cc2cc(-c3ccc(-c4cc5ccc(C6=NCCN6)cc5[nH]4)cc3)[nH]c2cc1C1=NCCN1` are 0.33 µM, 0.029 µM, 16 °C, 0.36 µM and 1.7 µM.
In the same order, the values of `O=C(Nc1ccc(C2=NCCN2)cc1)c1ccc(C(=O)Nc2ccc(C3=NCCN3)cc2)c([N+](=O)[O-])c1` are 14 µM, 28 µM, 3.9 °C, 4.8 µM and 4.9 µM.
Consider `O=P(O)(O)C(O)(Cc1cccc(-c2cccc(NS(=O)(=O)c3cccc(S(=O)(=O)Nc4cccc(-c5cccc(CC(O)(P(=O)(O)O)P(=O)(O)O)c5)c4)c3)c2)c1)P(=O)(O)O`, for which the EC50 with Escherichia coli was above 1500 µM; with Staphylococcus aureus [2], 100 µM. The thermal shift (ΔTm) in test [1] was -1 °C. In addition, the figures for the concentration for half-maximal inhibition (IC50) in test [3] and in test [4] were 0.36 µM and 0.39 µM, respectively.
In the case of `O=C(Nc1cccc(O[C@@H]2O[C@H](CO)[C@@H](O)[C@H](O)[C@H]2O)c1)c1ccc(-c2ccc(C(=O)Nc3cccc(C4=NCCN4)c3)cc2)cc1`, the EC50 in the test with Escherichia coli is above 1500 µM; in the test with Staphylococcus aureus [2], 570 µM. Also, in [1], the ΔTm is 5.8 °C. Besides, the values for the IC50 in [3] and in test [4] were 380 µM and 530 µM, respectively.
Consider `C(=C\c1cc2ccc(C3=NCCN3)cc2[nH]1)/c1cc2ccc(C3=NCCN3)cc2[nH]1`, for which the 50% effective concentration (EC50) with Escherichia coli was 1.2 µM; in the test with Staphylococcus aureus [2] it was 0.11 µM. Moreover, in test [1], the ΔTm amounted to 20 °C. Besides, the values for the IC50 in test [3] and in test [4] were 12 µM and 5.1 µM, respectively.
The matching figures for `Cn1cc(NC(=O)c2cc(NC(=O)CNC(=N)N)cn2C)cc1C(=O)NCCC(=N)N` [NETROPSIN]: 570 µM, 11 µM, 16 °C, 1400 µM and 1000 µM.
In the same order, the values of `OC[C@H]1O[C@@H](Oc2cccc(C#Cc3ccc(C#Cc4cccc(C5=NCCN5)c4)cc3)c2)[C@H](O)[C@@H](O)[C@@H]1O` are 900 µM, 380 µM, -1.2 °C, 14 µM and 5.6 µM.
In the same order, the values of `N=C(N)c1ccc(OCCCCCOc2ccc(C(=N)N)cc2)cc1` [PENTAMIDINE] are 12 µM, 4.2 µM, 2.7 °C, 400 µM and 240 µM.
For the compound `COc1cccc(NC(=O)c2ccc(-c3ccc(C(=O)Nc4cccc(C5=NCCN5)c4)cc3)cc2)c1`, the concentration for a half-maximal effect (EC50) in the test on Escherichia coli was 570 µM; in the test on Staphylococcus aureus [2], 7.7 µM. For the same compound, the ΔTm in test [1] amounted to 5.2 °C. For the same compound, the IC50 in test [3] was 9.4 µM; in [4], 2.1 µM.
In the same order, the values of `S=C(Nc1cccc(C2=NCCN2)c1)c1ccc(-c2ccc(C(=S)Nc3cccc(C4=NCCN4)c3)cc2)cc1` are 58 µM, 3 µM, 7.1 °C, 9.2 µM and 3.5 µM.
The matching figures for `NCCc1cc(Br)cc(C#Cc2cccc(C#Cc3cc(Br)cc(CCN)c3)c2)c1`: 0.97 µM, 7.6 µM, -0.1 °C, 6.1 µM and 1.4 µM.
